Experimental data as given in ChEMBL document CHEMBL1125880, “Structure-activity relationship of miltirone, an active central benzodiazepine receptor ligand isolated from Salvia miltiorrhiza Bunge (Danshen)” (J Med Chem, 1991).

Target: GABA-A receptor; anion channel
Assay: Potency related to miltirone (1) at the central benzodiazepine receptor was determined using [3H]flunitrazepam as radioligand
Assay type: protein-complex assay
Method in brief: (§1)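 Calf cerebral cortical membranes incubated 45 min at 0 °C with [³H]flunitrazepam (1 nM) in 50 mM Tris-HCl pH 7.4, final volume 500 μL. Terminated by dilution with ice-cold buffer, rapid GF/B filtration and washes; filter radioactivity counted by liquid scintillation. Nonspecific binding defined with 10 μM diazepam. IC50 = concentration giving 50% inhibition of specific binding; mean ± SD of (n) determinations in duplicate. Unstable compounds tested immediately after preparation.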

IC50 [µM] | Compound
> 30 | CCN(CC)C(=O)c1cccc2c1C(=O)C(=O)C(C(C)C)=C2
0.3 | CC(C)C1=Cc2ccc3c(c2C(=O)C1=O)CCCC3(C)C [MILTIRONE]
> 200 | CCc1cccc2c1C(=O)C(=O)C(C(C)C)=C2
2 | CC(C)C1=Cc2ccc3c(c2C(=O)C1=O)CCCC3(C)O (stereo not drawn)
17 | CC(C)C1=Cc2ccc3c(c2C(=O)C1=O)CC[C@@H](O)[C@]3(C)O
0.56 | CC(C)C1=Cc2ccc3c(c2C(=O)C1=O)CCCC3=O
0.9 | CC(C)C1=Cc2ccc3c(c2C(=O)C1=O)CCCC3
4.3 | CC(C)C1=Cc2cccc(C(=O)O)c2C(=O)C1=O
> 50 | CC(C)C1=Cc2ccccc2C(=O)C1=O
15 | CC(C)C1=Cc2ccc3c(c2C(=O)C1=O)CC[C@H](O)[C@]3(C)O

The next lines start with the compound.

Compound | IC50 [µM]
Cc1cc2ccc3c(c2oc1=O)CCCC3 | > 40
CC(C)C1=Cc2ccc3c(c2C(=O)C1=O)CCCCCC3 | 0.31
CC1(C)CCCc2c1ccc1c2C(=O)C(=O)C=C1 | 10
CC(C)C1=Cc2ccc3c(c2C(=O)C1=O)CCCCC3 | 0.23
CC(C)C1=Cc2ccc3c(c2C(=O)C1=O)CCCC(=O)N3 | 0.32
CC(C)C1=Cc2ncc3c(c2C(=O)C1=O)CCCC3 | 9.1
CC(C)C1=Cc2cc3c4c(c2C(=O)C1=O)CCCC4CC3 (stereo not drawn) | 0.05
CC(C)C1=CC2=C(CCCC2)C(=O)C1=O | > 140
CC1=Cc2ccc3c(c2C(=O)C1=O)CCCC3(C)C | 0.4

Target: GABA-A receptor; anion channel
Assay: inhibition of [3H]flunitrazepam binding to GABA-A central Benzodiazepine receptor of bovine cerebral cortex membrane
Assay type: tissue-based, Bos taurus
Method in brief: as §1

IC50 [µM] | Compound
20 | CC(C)C1=Cc2cccc(-c3ccccc3)c2C(=O)C1=O
> 40 | C=Cc1cccc2c1C(=O)C(=O)C(C(C)C)=C2
20 | O=C1C=Cc2ccc3c(c2C1=O)CCCC3
4.4 | CC1=CCCc2c1ccc1c2C(=O)C(=O)C(C(C)C)=C1
